Source: ChEMBL document CHEMBL3864185, “Identification of N-(2-Phenoxyethyl)imidazo[1,2-a]pyridine-3-carboxamides as New Antituberculosis Agents” (ACS Med Chem Lett, 2016)
≈ marks a conversion by molar mass, not a printed value.

Key:
[1] = test system: Mycobacterium tuberculosis; experiment: Antimycobacterial activity against drug-sensitive Mycobacterium tuberculosis H37Rv ATCC 27294 after 7 days by microplate alamar blue assay; format: functional; settings: H37Rv ATCC 27294, 168 h
Outline: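 Microplate Alamar Blue Assay against M. tuberculosis H37Rv ATCC 27294, read by fluorescence. MIC was the lowest concentration that reduced fluorescence by >90% relative to the mean of replicate bacterium-only controls.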

[2] = test system: Staphylococcus epidermidis; experiment: Antibacterial activity against methicillin-resistant Staphylococcus epidermidis 12-6 after 18 to 24 hrs by NCCLS M100-S11 based assay; format: functional
Outline: (§1)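 Broth MIC set up per NCCLS M100-S11. Plates were incubated at 35 °C for 18–24 h. MIC was the lowest concentration that inhibited visible bacterial growth, i.e. complete growth inhibition.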

Klebsiella pneumoniae = experiment: Antibacterial activity against Klebsiella pneumoniae 12-1 after 18 to 24 hrs by NCCLS M100-S11 based assay; format: functional
Pseudomonas aeruginosa = experiment: Antibacterial activity against Pseudomonas aeruginosa 12-12 after 18 to 24 hrs by NCCLS M100-S11 based assay; format: functional
Staphylococcus aureus [3] = experiment: Antibacterial activity against methicillin-sensitive Staphylococcus aureus 12-1 after 18 to 24 hrs by NCCLS M100-S11 based assay; format: functional
Escherichia coli = experiment: Antibacterial activity against Escherichia coli ATCC 25922 after 18 to 24 hrs by NCCLS M100-S11 based assay; format: functional
Staphylococcus aureus [4] = experiment: Antibacterial activity against methicillin-resistant Staphylococcus aureus 12-2 after 18 to 24 hrs by NCCLS M100-S11 based assay; format: functional; outline: as §1
Staphylococcus aureus [5] = experiment: Antibacterial activity against Staphylococcus aureus ATCC 25923 after 18 to 24 hrs by NCCLS M100-S11 based assay; format: functional
[6] = test system: Staphylococcus epidermidis; experiment: Antibacterial activity against methicillin-sensitive Staphylococcus epidermidis 12-1 after 18 to 24 hrs by NCCLS M100-S11 based assay; format: functional
Streptococcus pneumoniae = experiment: Antibacterial activity against Streptococcus pneumoniae ATCC 49619 after 18 to 24 hrs by NCCLS M100-S11 based assay; format: functional
[7] = Apparent volume of distribution in rat at 25 mg/kg, po administered as single dose; format: ADME, organism-based; settings: in vivo
Outline: (§2)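 Rats given one oral dose of 25 mg/kg; n = 6 animals, values as mean ± SD. Plasma profile gave Cmax, Tmax, AUC from zero to infinity, elimination half-life, mean residence time, apparent clearance (CL/F) and apparent volume of distribution (Vd/F).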

Rattus norvegicus [8] = experiment: Acute toxicity in rat assessed as mortality at 1000 mg/kg, po administered as single dose measured up to 7 days post dose; format: organism-based; settings: in vivo, 168 h
Outline: (§3)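 Single dose given intravenously to mice (50 and 100 mg/kg) or orally to rats (500 and 1000 mg/kg).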

[9] = Mean residence time in rat at 25 mg/kg, po administered as single dose; format: ADME, organism-based; settings: in vivo; outline: as §2
[10] = AUC (0 to infinity) in rat at 25 mg/kg, po administered as single dose; format: ADME, organism-based; set-up: dose 25 mg/kg, route oral, time infinity; settings: in vivo; outline: as §2
[11] = Half life in rat at 25 mg/kg, po administered as single dose; format: ADME, organism-based; settings: in vivo; outline: as §2
[12] = Cmax in rat at 25 mg/kg, po administered as single dose; format: ADME, organism-based; set-up: dose 25 mg/kg, route oral; settings: in vivo; outline: as §2
[13] = Apparent clearance in rat at 25 mg/kg, po administered as single dose; format: ADME, organism-based; settings: in vivo; outline: as §2
Rattus norvegicus [14] = experiment: Acute toxicity in rat assessed as mortality at 500 mg/kg, po administered as single dose measured up to 7 days post dose; format: organism-based; settings: in vivo, 168 h; outline: as §3
Mus musculus = experiment: Acute toxicity in mouse assessed as mortality at 50 to 100 mg/kg, iv administered as single dose measured up to 7 days post dose; format: organism-based; settings: in vivo, 168 h; outline: as §3
[15] = Tmax in rat at 25 mg/kg, po administered as single dose; format: ADME, organism-based; settings: in vivo; outline: as §2

## Cc1ccn2c(C(=O)NCCOc3ccccc3[N+](=O)[O-])c(C)nc2c1
[1]
  MIC90: 0.5 µg/mL (≈ 1.41 µM)

## Cc1ccc2nc(C)c(C(=O)NCCOc3ccc(Cl)cc3)n2c1
[2]
  MIC: > 32 µg/mL
[1]
  MIC90: 0.03 µg/mL (≈ 0.0873 µM)
Klebsiella pneumoniae
  MIC: > 32 µg/mL
Pseudomonas aeruginosa
  MIC: > 32 µg/mL
Staphylococcus aureus [3]
  MIC: > 32 µg/mL
Escherichia coli
  MIC: > 32 µg/mL
Staphylococcus aureus [4]
  MIC: > 32 µg/mL
Staphylococcus aureus [5]
  MIC: > 32 µg/mL
[6]
  MIC: > 32 µg/mL
Streptococcus pneumoniae
  MIC: > 32 µg/mL

## Cc1ccc(OCCNC(=O)c2c(C)nc3cc(C)ccn23)cc1
[1]
  MIC90: 0.673 µg/mL (≈ 2.08 µM)

## Cc1ccn2c(C(=O)NCCOc3ccc(Br)cc3)c(C)nc2c1
[1]
  MIC90: 0.463 µg/mL (≈ 1.19 µM)

## Cc1ccc(OCCNC(=O)c2c(C)nc3ccc(C)cn23)cc1
[1]
  MIC90: 0.204 µg/mL (≈ 0.631 µM)

## COc1ccccc1OCCNC(=O)c1c(C)nc2cc(C)ccn12
[1]
  MIC90: 2 µg/mL (≈ 5.89 µM)

## Cc1ccc2nc(C)c(C(=O)NCCNc3ccc(Br)cc3)n2c1
[1]
  MIC90: 0.25 µg/mL (≈ 0.646 µM)

## Cc1ccn2c(C(=O)NCCOc3ccccc3)c(C)nc2c1
[1]
  MIC90: 0.935 µg/mL (≈ 3.02 µM)

## Cc1cccc(OCCNC(=O)c2c(C)nc3cc(C)ccn23)c1
[1]
  MIC90: 0.329 µg/mL (≈ 1.02 µM)

## Cc1ccn2c(C(=O)NCCOc3ccc(-c4ccccc4)cc3)c(C)nc2c1
[1]
  MIC90: 0.518 µg/mL (≈ 1.34 µM)

## Cc1ccn2c(C(=O)NCCOc3ccc(Cl)cc3)c(C)nc2c1
[1]
  MIC90: 2 µg/mL (≈ 5.82 µM)

## Cc1cccc(OCCNC(=O)c2c(C)nc3ccc(C)cn23)c1
[2]
  MIC: > 32 µg/mL
[1]
  MIC90: 0.029 µg/mL (≈ 0.0897 µM)
Klebsiella pneumoniae
  MIC: > 32 µg/mL
Pseudomonas aeruginosa
  MIC: > 32 µg/mL
Staphylococcus aureus [3]
  MIC: > 32 µg/mL
Escherichia coli
  MIC: > 32 µg/mL
Staphylococcus aureus [4]
  MIC: > 32 µg/mL
Staphylococcus aureus [5]
  MIC: > 32 µg/mL
[6]
  MIC: > 32 µg/mL
Streptococcus pneumoniae
  MIC: > 32 µg/mL

## Cc1ccc2nc(C)c(C(=O)NCCOc3ccc(Br)cc3)n2c1
[7]
  Vd/F: 186 L/kg
[2]
  MIC: > 32 µg/mL
[1]
  MIC90: 0.027 µg/mL (≈ 0.0695 µM)
Rattus norvegicus [8]
  Activity: Non-Toxic
[9]
  MRT: 96 min
Klebsiella pneumoniae
  MIC: > 32 µg/mL
Pseudomonas aeruginosa
  MIC: > 32 µg/mL
Staphylococcus aureus [3]
  MIC: > 32 µg/mL
Escherichia coli
  MIC: > 32 µg/mL
[10]
  AUC(0-inf): 288 ng·h/mL
Staphylococcus aureus [4]
  MIC: > 32 µg/mL
Staphylococcus aureus [5]
  MIC: > 32 µg/mL
[11]
  half-life: 90 min
[12]
  Cmax: 225 ng/mL
[13]
  CL/F: 1440 mL/min/kg
[6]
  MIC: > 32 µg/mL
Rattus norvegicus [14]
  Activity: Non-Toxic
Streptococcus pneumoniae
  MIC: > 32 µg/mL
Mus musculus
  Activity: Non-Toxic
[15]
  Tmax: 30 min

## COc1ccccc1OCCNC(=O)c1c(C)nc2ccc(C)cn12
[1]
  MIC90: 0.401 µg/mL (≈ 1.18 µM)

## COc1ccc(OCCNC(=O)c2c(C)nc3cc(C)ccn23)cc1
[1]
  MIC90: 2 µg/mL (≈ 5.89 µM)

## Cc1ccc2nc(C)c(C(=O)NCCOc3ccc([N+](=O)[O-])cc3)n2c1
[1]
  MIC90: 0.245 µg/mL (≈ 0.691 µM)

## Cc1ccn2c(C(=O)NCCOc3ccccc3C)c(C)nc2c1
[1]
  MIC90: 0.231 µg/mL (≈ 0.714 µM)

## Cc1ccn2c(C(=O)NCCOc3ccc(F)cc3)c(C)nc2c1
[1]
  MIC90: 2 µg/mL (≈ 6.11 µM)

## Cc1ccc2nc(C)c(C(=O)NCCOc3ccc(F)cc3)n2c1
[1]
  MIC90: 0.146 µg/mL (≈ 0.446 µM)

## Cc1ccn2c(C(=O)NCCOc3cccc([N+](=O)[O-])c3)c(C)nc2c1
[1]
  MIC90: 0.5 µg/mL (≈ 1.41 µM)

## Cc1ccn2c(C(=O)NCCOc3ccc([N+](=O)[O-])cc3)c(C)nc2c1
[1]
  MIC90: 4 µg/mL (≈ 11.3 µM)

## COc1cccc(OCCNC(=O)c2c(C)nc3ccc(C)cn23)c1
[7]
  Vd/F: 188 L/kg
[2]
  MIC: > 32 µg/mL
[1]
  MIC90: 0.03 µg/mL (≈ 0.0884 µM)
[9]
  MRT: 42.6 min
Klebsiella pneumoniae
  MIC: > 32 µg/mL
Pseudomonas aeruginosa
  MIC: > 32 µg/mL
Staphylococcus aureus [3]
  MIC: > 32 µg/mL
Escherichia coli
  MIC: > 32 µg/mL
[10]
  AUC(0-inf): 214 ng·h/mL
Staphylococcus aureus [4]
  MIC: > 32 µg/mL
Staphylococcus aureus [5]
  MIC: > 32 µg/mL
[11]
  half-life: 67.2 min
[12]
  Cmax: 351 ng/mL
[13]
  CL/F: 1940 mL/min/kg
[6]
  MIC: > 32 µg/mL
Rattus norvegicus [14]
  Activity: Non-Toxic
Streptococcus pneumoniae
  MIC: > 32 µg/mL
Mus musculus
  Activity: Non-Toxic
[15]
  Tmax: 10.2 min

## Cc1ccc2nc(C)c(C(=O)NCCOc3ccccc3[N+](=O)[O-])n2c1
[1]
  MIC90: 0.303 µg/mL (≈ 0.855 µM)

## Cc1ccc2nc(C)c(C(=O)NCCOc3ccccc3C)n2c1
[2]
  MIC: > 32 µg/mL
[1]
  MIC90: 0.038 µg/mL (≈ 0.118 µM)
Klebsiella pneumoniae
  MIC: > 32 µg/mL
Pseudomonas aeruginosa
  MIC: > 32 µg/mL
Staphylococcus aureus [3]
  MIC: > 32 µg/mL
Escherichia coli
  MIC: > 32 µg/mL
Staphylococcus aureus [4]
  MIC: > 32 µg/mL
Staphylococcus aureus [5]
  MIC: > 32 µg/mL
[6]
  MIC: > 32 µg/mL
Streptococcus pneumoniae
  MIC: > 32 µg/mL

## COc1ccc(OCCNC(=O)c2c(C)nc3ccc(C)cn23)cc1
[2]
  MIC: > 32 µg/mL
[1]
  MIC90: 0.031 µg/mL (≈ 0.0913 µM)
Klebsiella pneumoniae
  MIC: > 32 µg/mL
Pseudomonas aeruginosa
  MIC: > 32 µg/mL
Staphylococcus aureus [3]
  MIC: > 32 µg/mL
Escherichia coli
  MIC: > 32 µg/mL
Staphylococcus aureus [4]
  MIC: > 32 µg/mL
Staphylococcus aureus [5]
  MIC: > 32 µg/mL
[6]
  MIC: > 32 µg/mL
Streptococcus pneumoniae
  MIC: > 32 µg/mL

## Cc1ccc2nc(C)c(C(=O)NCCOc3ccc(-c4ccccc4)cc3)n2c1
[1]
  MIC90: 0.39 µg/mL (≈ 1.01 µM)

## Cc1ccc2nc(C)c(C(=O)NCCOc3ccccc3)n2c1
[7]
  Vd/F: 33.8 L/kg
[2]
  MIC: > 32 µg/mL
[1]
  MIC90: 0.054 µg/mL (≈ 0.175 µM)
[9]
  MRT: 36.6 min
Klebsiella pneumoniae
  MIC: > 32 µg/mL
Pseudomonas aeruginosa
  MIC: > 32 µg/mL
Staphylococcus aureus [3]
  MIC: > 32 µg/mL
Escherichia coli
  MIC: > 32 µg/mL
[10]
  AUC(0-inf): 453 ng·h/mL
Staphylococcus aureus [4]
  MIC: > 32 µg/mL
Staphylococcus aureus [5]
  MIC: > 32 µg/mL
[11]
  half-life: 25.8 min
[12]
  Cmax: 655 ng/mL
[13]
  CL/F: 919 mL/min/kg
[6]
  MIC: > 32 µg/mL
Rattus norvegicus [14]
  Activity: Non-Toxic
Streptococcus pneumoniae
  MIC: > 32 µg/mL
Mus musculus
  Activity: Non-Toxic
[15]
  Tmax: 19.8 min

## COc1cccc(OCCNC(=O)c2c(C)nc3cc(C)ccn23)c1
[1]
  MIC90: 0.254 µg/mL (≈ 0.748 µM)

## NNC(=O)c1ccncc1 [ISONIAZID]
[1]
  MIC90: 0.049 µg/mL (≈ 0.357 µM)

## CO[C@H]1/C=C/O[C@@]2(C)Oc3c(C)c(O)c4c(O)c(c(/C=N/N5CCN(C)CC5)c(O)c4c3C2=O)NC(=O)/C(C)=C\C=C\[C@H](C)[C@H](O)[C@@H](C)[C@@H](O)[C@@H](C)[C@H](OC(C)=O)[C@@H]1C [RIFAMPIN]
[1]
  MIC90: 0.05 µg/mL (≈ 0.0608 µM)
